ChEMBL document CHEMBL1142516, “Design, synthesis, and structure-affinity relationships of novel series of sialosides as CD22-specific inhibitors” (J Med Chem, 2008)

Tests used:
[1] = target: T1, B-cell receptor CD22 (Homo sapiens, UniProt P20273); assay: Binding affinity to biotinylated human CD22-human IgG1 chimeric protein expressed in mouse J558LST6 cells by flow cytometry; type: cell-based
T1 sequence (P20273 whole entry): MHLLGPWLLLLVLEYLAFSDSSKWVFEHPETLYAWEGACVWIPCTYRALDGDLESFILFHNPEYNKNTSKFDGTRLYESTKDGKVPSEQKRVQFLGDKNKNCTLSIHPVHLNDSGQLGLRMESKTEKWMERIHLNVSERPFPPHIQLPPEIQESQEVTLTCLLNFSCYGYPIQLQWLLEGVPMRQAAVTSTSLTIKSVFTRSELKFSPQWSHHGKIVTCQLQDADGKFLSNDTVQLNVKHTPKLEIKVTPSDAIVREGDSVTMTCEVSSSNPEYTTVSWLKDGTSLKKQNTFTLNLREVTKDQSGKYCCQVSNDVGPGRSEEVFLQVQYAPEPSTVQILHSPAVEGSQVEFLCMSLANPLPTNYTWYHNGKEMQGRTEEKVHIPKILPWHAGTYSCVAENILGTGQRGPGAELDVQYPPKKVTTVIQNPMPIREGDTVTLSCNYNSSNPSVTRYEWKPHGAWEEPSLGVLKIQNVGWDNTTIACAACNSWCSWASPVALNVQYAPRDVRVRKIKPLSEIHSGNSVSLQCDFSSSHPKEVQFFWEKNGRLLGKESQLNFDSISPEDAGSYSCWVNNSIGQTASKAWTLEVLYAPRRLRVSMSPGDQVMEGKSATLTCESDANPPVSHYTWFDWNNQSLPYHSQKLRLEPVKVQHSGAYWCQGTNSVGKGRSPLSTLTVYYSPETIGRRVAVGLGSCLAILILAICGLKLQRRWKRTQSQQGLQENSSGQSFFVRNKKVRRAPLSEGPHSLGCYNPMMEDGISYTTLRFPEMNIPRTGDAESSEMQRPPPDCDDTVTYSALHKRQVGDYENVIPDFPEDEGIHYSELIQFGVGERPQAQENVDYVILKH
Method in brief: (§1)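 IC50 from inhibition of CD22-Fc binding to alpha2,6-sialic acid on ST6GalI-transfected J558L mouse myeloma cells (J558LST6), incubated with CD22-Fc plus varied sialoside concentrations. Detection with Alexa Fluor 647-streptavidin, 30 min on ice, then flow cytometry. % binding = (A−B)/(C−B)×100 using MFI: A, sialoside sample; B, parent J558L; C, untreated J558LST6. IC50 taken as 50% binding inhibition; means of ≥3 independent determinations.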

[2] = Binding affinity to biotinylated mouse CD22-human IgG1 chimeric protein expressed in mouse J558LST6 cells by flow cytometry; type: cell-based; method in brief: as §1

| Structure (SMILES) | IC50 [1] | IC50 [2] |
| --- | --- | --- |
| COc1ccc(O[C@@H]2O[C@H](CO[C@]3(C(=O)O)C[C@H](O)[C@@H](NC(=O)CO)[C@H]([C@H](O)[C@H](O)CNCc4ccc(-c5ccc(C(F)(F)F)cc5)cc4)O3)[C@H](O)[C@H](O)[C@H]2O)cc1 | 45 µM | 48 µM |
| COc1ccc(O[C@@H]2O[C@H](CO[C@]3(C(=O)O)C[C@H](O)[C@@H](NC(=O)CO)[C@H]([C@H](O)[C@H](O)CNC(=O)c4cccnc4)O3)[C@H](O)[C@H](O)[C@H]2O)cc1 | 132 µM | 32.2 µM |
| COc1ccc(O[C@@H]2O[C@H](CO[C@]3(C(=O)O)C[C@H](O)[C@@H](NC(=O)CO)[C@H]([C@H](O)[C@H](O)CNC(=O)c4ccc(-c5ccc(C(=O)O)cc5)cc4)O3)[C@H](O)[C@H](O)[C@H]2O)cc1 | 73.3 µM | 23.4 µM |
| COc1ccc(O[C@@H]2O[C@H](CO[C@]3(C(=O)O)C[C@H](O)[C@@H](NC(=O)CO)[C@H]([C@H](O)[C@H](O)CNC(=O)c4ccc(-c5cccc(C(=O)O)c5)cc4)O3)[C@H](O)[C@H](O)[C@H]2O)cc1 | 7.13 µM | 16.6 µM |
| COc1ccc(O[C@@H]2O[C@H](CO[C@]3(C(=O)O)C[C@H](O)[C@@H](NC(=O)CO)[C@H]([C@H](O)[C@H](O)CNC(=O)CCc4ccc(O)cc4)O3)[C@H](O)[C@H](O)[C@H]2O)cc1 | 7.65 µM | 139 µM |
| COc1ccc(O[C@@H]2O[C@H](CO[C@]3(C(=O)O)C[C@H](O)[C@@H](NC(=O)CO)[C@H]([C@H](O)[C@H](O)CNC(=O)Cc4ccc5ccccc5c4)O3)[C@H](O)[C@H](O)[C@H]2O)cc1 | 1 µM | 24.7 µM |
| COc1ccc(O[C@@H]2O[C@H](CO[C@]3(C(=O)O)C[C@H](O)[C@@H](NC(=O)CO)[C@H]([C@H](O)[C@H](O)CNCC4CCCCC4)O3)[C@H](O)[C@H](O)[C@H]2O)cc1 | 37.7 µM | 9.5 µM |
| CCCCCC(=O)NC[C@@H](O)[C@@H](O)[C@@H]1O[C@@](OC[C@H]2O[C@@H](Oc3ccc(OC)cc3)[C@H](O)[C@@H](O)[C@H]2O)(C(=O)O)C[C@H](O)[C@H]1NC(=O)CO | 40.9 µM | 88.5 µM |
| COc1ccc(O[C@@H]2O[C@H](CO[C@]3(C(=O)O)C[C@H](O)[C@@H](NC(=O)CO)[C@H]([C@H](O)[C@H](O)CNCc4ccc(-c5ccccc5O)cc4)O3)[C@H](O)[C@H](O)[C@H]2O)cc1 | 0.23 µM | 12.5 µM |
| COc1ccc(O[C@@H]2O[C@H](CO[C@]3(C(=O)O)C[C@H](O)[C@@H](NC(=O)CO)[C@H]([C@H](O)[C@H](O)CNCc4cc(OC)cc(OC)c4)O3)[C@H](O)[C@H](O)[C@H]2O)cc1 | 24.8 µM | 77.5 µM |
| COc1ccc(O[C@@H]2O[C@H](CO[C@]3(C(=O)O)C[C@H](O)[C@@H](NC(=O)CO)[C@H]([C@H](O)[C@H](O)CNC(=O)c4ccccc4O)O3)[C@H](O)[C@H](O)[C@H]2O)cc1 | 193 µM | 138 µM |
| COc1ccc(O[C@@H]2O[C@H](CO[C@]3(C(=O)O)C[C@H](O)[C@@H](NC(=O)CO)[C@H]([C@H](O)[C@H](O)CNC(=O)C4CCCCC4)O3)[C@H](O)[C@H](O)[C@H]2O)cc1 | 16 µM | 65.3 µM |
| COc1ccc(O[C@@H]2O[C@H](CO[C@]3(C(=O)O)C[C@H](O)[C@@H](NC(=O)CO)[C@H]([C@H](O)[C@H](O)CNCCCCc4ccc(-c5ccccc5)cc4)O3)[C@H](O)[C@H](O)[C@H]2O)cc1 | 6.22 µM | 4.1 µM |
| COc1ccc(O[C@@H]2O[C@H](CO[C@]3(C(=O)O)C[C@H](O)[C@@H](NC(=O)CO)[C@H]([C@H](O)[C@H](O)CNC(=O)C(c4ccccc4)c4ccccc4)O3)[C@H](O)[C@H](O)[C@H]2O)cc1 | 8.85 µM | 63.5 µM |
| COc1ccc(O[C@@H]2O[C@H](CO[C@]3(C(=O)O)C[C@H](O)[C@@H](NC(=O)CO)[C@H]([C@H](O)[C@H](O)CNCc4ccc(-c5ccc(C(=O)O)cc5)cc4)O3)[C@H](O)[C@H](O)[C@H]2O)cc1 | 43 µM | 10 µM |

More lines, now with the values ahead:

| IC50 [1] | IC50 [2] | Structure (SMILES) |
| --- | --- | --- |
| 85 µM | 93.1 µM | COc1ccc(O[C@@H]2O[C@H](CO[C@]3(C(=O)O)C[C@H](O)[C@@H](NC(=O)CO)[C@H]([C@H](O)[C@H](O)CN)O3)[C@H](O)[C@H](O)[C@H]2O)cc1 |
| 0.9 µM | 1.7 µM | COc1ccc(O[C@@H]2O[C@H](CO[C@]3(C(=O)O)C[C@H](O)[C@@H](NC(=O)CO)[C@H]([C@H](O)[C@H](O)CNC(=O)Cc4ccc(-c5ccc(O)cc5)cc4)O3)[C@H](O)[C@H](O)[C@H]2O)cc1 |
| 21.1 µM | 66.8 µM | COc1ccc(O[C@@H]2O[C@H](CO[C@]3(C(=O)O)C[C@H](O)[C@@H](NC(=O)CO)[C@H]([C@H](O)[C@H](O)CNC(=O)CCCc4ccc5ccc6cccc7ccc4c5c67)O3)[C@H](O)[C@H](O)[C@H]2O)cc1 |
| 4.3 µM | 2.9 µM | COc1ccc(O[C@@H]2O[C@H](CO[C@]3(C(=O)O)C[C@H](O)[C@@H](NC(=O)CO)[C@H]([C@H](O)[C@H](O)CNC(=O)Cc4ccc(-c5cccc(O)c5)cc4)O3)[C@H](O)[C@H](O)[C@H]2O)cc1 |
| 550 µM | 833 µM | C[Si](C)(C)CCO[C@@H]1O[C@H](CO[C@]2(C(=O)O)C[C@H](O)[C@@H](NC(=O)CO)[C@H]([C@H](O)[C@H](O)CO)O2)[C@H](O)[C@H](O)[C@H]1O |
| 125 µM | 115 µM | COc1ccc(O[C@@H]2O[C@H](CO[C@]3(C(=O)O)C[C@H](O)[C@@H](NC(=O)CO)[C@H]([C@H](O)[C@H](O)CNC(=O)c4ccccc4)O3)[C@H](O)[C@H](O)[C@H]2O)cc1 |
| 0.47 µM | 16.3 µM | COc1ccc(O[C@@H]2O[C@H](CO[C@]3(C(=O)O)C[C@H](O)[C@@H](NC(=O)CO)[C@H]([C@H](O)[C@H](O)CNCc4ccc(-c5ccccc5)cc4)O3)[C@H](O)[C@H](O)[C@H]2O)cc1 |
| 0.24 µM | 6.43 µM | COc1ccc(O[C@@H]2O[C@H](CO[C@]3(C(=O)O)C[C@H](O)[C@@H](NC(=O)CO)[C@H]([C@H](O)[C@H](O)CNCc4ccc(-c5ccc(O)cc5)cc4)O3)[C@H](O)[C@H](O)[C@H]2O)cc1 |
| 1.73 µM | 16.5 µM | COc1ccc(O[C@@H]2O[C@H](CO[C@]3(C(=O)O)C[C@H](O)[C@@H](NC(=O)CO)[C@H]([C@H](O)[C@H](O)CNCc4ccc(-c5cccc(O)c5)cc4)O3)[C@H](O)[C@H](O)[C@H]2O)cc1 |
| 10.4 µM | 168 µM | COc1ccc(O[C@@H]2O[C@H](CO[C@]3(C(=O)O)C[C@H](O)[C@@H](NC(=O)CO)[C@H]([C@H](O)[C@H](O)CNC(=O)CCc4ccccc4)O3)[C@H](O)[C@H](O)[C@H]2O)cc1 |
| 5.48 µM | 11.2 µM | COc1ccc(O[C@@H]2O[C@H](CO[C@]3(C(=O)O)C[C@H](O)[C@@H](NC(=O)CO)[C@H]([C@H](O)[C@H](O)CNCCc4ccc(-c5ccccc5)cc4)O3)[C@H](O)[C@H](O)[C@H]2O)cc1 |
| 1.1 µM | 52.9 µM | COc1ccc(O[C@@H]2O[C@H](CO[C@]3(C(=O)O)C[C@H](O)[C@@H](NC(=O)CO)[C@H]([C@H](O)[C@H](O)CNC(=O)c4ccc(-c5ccccc5)cc4)O3)[C@H](O)[C@H](O)[C@H]2O)cc1 |
| 1.76 µM | 30 µM | COc1ccc(O[C@@H]2O[C@H](CO[C@]3(C(=O)O)C[C@H](O)[C@@H](NC(=O)CO)[C@H]([C@H](O)[C@H](O)CNCc4ccc(-c5ccc(OC)cc5)cc4)O3)[C@H](O)[C@H](O)[C@H]2O)cc1 |
| 2.6 µM | 90 µM | COc1ccc(O[C@@H]2O[C@H](CO[C@]3(C(=O)O)C[C@H](O)[C@@H](NC(=O)CO)[C@H]([C@H](O)[C@H](O)CNC(=O)c4ccc5ccccc5c4)O3)[C@H](O)[C@H](O)[C@H]2O)cc1 |
| 0.4 µM | 8.63 µM | COc1ccc(O[C@@H]2O[C@H](CO[C@]3(C(=O)O)C[C@H](O)[C@@H](NC(=O)CO)[C@H]([C@H](O)[C@H](O)CNC(=O)c4ccc(-c5ccc(O)cc5)cc4)O3)[C@H](O)[C@H](O)[C@H]2O)cc1 |
| 123 µM | 25.7 µM | COc1ccc(O[C@@H]2O[C@H](CO[C@]3(C(=O)O)C[C@H](O)[C@@H](NC(=O)CO)[C@H]([C@H](O)[C@H](O)CNCc4ccccc4)O3)[C@H](O)[C@H](O)[C@H]2O)cc1 |
| 7.48 µM | 32.7 µM | COc1ccc(O[C@@H]2O[C@H](CO[C@]3(C(=O)O)C[C@H](O)[C@@H](NC(=O)CO)[C@H]([C@H](O)[C@H](O)CNCc4ccc(-c5cccc(C(=O)O)c5)cc4)O3)[C@H](O)[C@H](O)[C@H]2O)cc1 |
